Measured values as given in ChEMBL document CHEMBL4376838, “Discovery of Novel Celastrol Derivatives as Hsp90-Cdc37 Interaction Disruptors with Antitumor Activity” (J Med Chem, 2019).

Key:
A549 [1] = assay: Antiproliferative activity against human A549 cells assessed as inhibition of cell growth at 1.5 uM incubated for 48 hrs by MTT assay relative to control; format: functional; conditions: A549, 48 h, read-out: GI
HOS = assay: Antiproliferative activity against human HOS cells assessed as inhibition of cell growth incubated for 48 hrs by MTT assay; format: functional, cell-based
Outline: (§1)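 MTT read-out. Cells seeded at 5.0 × 10⁴ cells/ml and cultured 24 h, then exposed to the drug over a range of concentrations for 48 h, with matching DMSO as control. MTT (5 mg/ml) added for 4 h, supernatant removed, formazan dissolved in DMSO, OD read at 570 nm. Run in triplicate, mean ± SD (n = 3).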

MCF7 = assay: Antiproliferative activity against human MCF7 cells assessed as inhibition of cell growth incubated for 48 hrs by MTT assay; format: functional, cell-based; conditions: MCF7, 48 h; outline: as §1
A549 [2] = assay: Antiproliferative activity against human A549 cells assessed as inhibition of cell growth incubated for 48 hrs by MTT assay; format: functional, cell-based; conditions: A549, 48 h; outline: as §1
HepG2 = assay: Antiproliferative activity against human HepG2 cells assessed as inhibition of cell growth incubated for 48 hrs by MTT assay; format: functional, cell-based; conditions: HepG2, 48 h; outline: as §1

| SMILES | inhibition of growth at 1.5 µM (A549 [1]) | also measured |
| --- | --- | --- |
| CC1=C(O)C(=O)C=C2C1=CC=C1[C@@]2(C)CC[C@@]2(C)[C@@H]3C[C@](C)(C(=O)OCCOC(=O)/C=C(\C#N)c4ccc(C(F)(F)F)cc4)CC[C@]3(C)CC[C@]12C | 33.3% | – |
| CC1=C(O)C(=O)C=C2C1=CC=C1[C@@]2(C)CC[C@@]2(C)[C@@H]3C[C@](C)(C(=O)OCCCOC(=O)/C=C(\C#N)c4ccc(C)cc4)CC[C@]3(C)CC[C@]12C | 21.6% | – |
| COc1ccc(/C(C#N)=C/C(=O)OCCCCOC(=O)[C@]2(C)CC[C@]3(C)CC[C@]4(C)C5=CC=C6C(=CC(=O)C(O)=C6C)[C@]5(C)CC[C@@]4(C)[C@@H]3C2)cc1 | 9.57% | – |
| CC1=C(O)C(=O)C=C2C1=CC=C1[C@@]2(C)CC[C@@]2(C)[C@@H]3C[C@](C)(C(=O)OCCCCOC(=O)/C(C#N)=C/c4ccc(F)cc4)CC[C@]3(C)CC[C@]12C | 19% | – |
| CC1=C(O)C(=O)C=C2C1=CC=C1[C@@]2(C)CC[C@@]2(C)[C@@H]3C[C@](C)(C(=O)OCCCOC(=O)/C=C/c4ccc(C)cc4)CC[C@]3(C)CC[C@]12C | 29.1% | – |
| CC1=C(O)C(=O)C=C2C1=CC=C1[C@@]2(C)CC[C@@]2(C)[C@@H]3C[C@](C)(C(=O)OCCCOC(=O)/C(C#N)=C/c4ccc(F)cc4)CC[C@]3(C)CC[C@]12C | 25% | – |
| CC1=C(O)C(=O)C=C2C1=CC=C1[C@@]2(C)CC[C@@]2(C)[C@@H]3C[C@](C)(C(=O)OCCCOC(=O)/C(C#N)=C/c4ccc(C)cc4)CC[C@]3(C)CC[C@]12C | 34.7% | – |
| COc1ccc(/C=C/C(=O)OCCOC(=O)[C@]2(C)CC[C@]3(C)CC[C@]4(C)C5=CC=C6C(=CC(=O)C(O)=C6C)[C@]5(C)CC[C@@]4(C)[C@@H]3C2)cc1 | 35.3% | – |
| CC1=C(O)C(=O)C=C2C1=CC=C1[C@@]2(C)CC[C@@]2(C)[C@@H]3C[C@](C)(C(=O)OCCOC(=O)/C(C#N)=C/c4ccccc4)CC[C@]3(C)CC[C@]12C | 24.3% | – |
| CC1=C(O)C(=O)C=C2C1=CC=C1[C@@]2(C)CC[C@@]2(C)[C@@H]3C[C@](C)(C(=O)OCCCCOC(=O)/C=C(\C#N)c4ccc(F)cc4)CC[C@]3(C)CC[C@]12C | 32.1% | – |
| CC1=C(O)C(=O)C=C2C1=CC=C1[C@@]2(C)CC[C@@]2(C)[C@@H]3C[C@](C)(C(=O)OC/C=C/COC(=O)/C=C(\C#N)c4ccc(F)cc4)CC[C@]3(C)CC[C@]12C | – | IC50 (HOS): 1330 nM; IC50 (MCF7): 1110 nM; IC50 (A549 [2]): 1840 nM; IC50 (HepG2): 2740 nM |
| CC1=C(O)C(=O)C=C2C1=CC=C1[C@@]2(C)CC[C@@]2(C)[C@@H]3C[C@](C)(C(=O)OCCCCOC(=O)/C=C/c4ccc(C(F)(F)F)cc4)CC[C@]3(C)CC[C@]12C | 6.19% | – |
| CC1=C(O)C(=O)C=C2C1=CC=C1[C@@]2(C)CC[C@@]2(C)[C@@H]3C[C@](C)(C(=O)OCCCCOC(=O)/C=C(\C#N)c4ccc(C(F)(F)F)cc4)CC[C@]3(C)CC[C@]12C | 18.3% | – |
| COc1ccc(/C=C(\C#N)C(=O)OCCOC(=O)[C@]2(C)CC[C@]3(C)CC[C@]4(C)C5=CC=C6C(=CC(=O)C(O)=C6C)[C@]5(C)CC[C@@]4(C)[C@@H]3C2)cc1 | 16.6% | – |
| CC1=C(O)C(=O)C=C2C1=CC=C1[C@@]2(C)CC[C@@]2(C)[C@@H]3C[C@](C)(C(=O)OCCOC(=O)/C(C#N)=C/c4ccc(C(F)(F)F)cc4)CC[C@]3(C)CC[C@]12C | 16% | – |
| CC1=C(O)C(=O)C=C2C1=CC=C1[C@@]2(C)CC[C@@]2(C)[C@@H]3C[C@](C)(C(=O)OCCOC(=O)/C(C#N)=C/c4ccc(C)cc4)CC[C@]3(C)CC[C@]12C | 29.9% | – |
| CC1=C(O)C(=O)C=C2C1=CC=C1[C@@]2(C)CC[C@@]2(C)[C@@H]3C[C@](C)(C(=O)OCCCOC(=O)/C=C/c4ccccc4)CC[C@]3(C)CC[C@]12C | 33.2% | – |
| COc1ccc(/C=C(\C#N)C(=O)OCCCOC(=O)[C@]2(C)CC[C@]3(C)CC[C@]4(C)C5=CC=C6C(=CC(=O)C(O)=C6C)[C@]5(C)CC[C@@]4(C)[C@@H]3C2)cc1 | 18.6% | – |
| CC1=C(O)C(=O)C=C2C1=CC=C1[C@@]2(C)CC[C@@]2(C)[C@@H]3C[C@](C)(C(=O)OCCOC(=O)/C(C#N)=C/c4ccc(F)cc4)CC[C@]3(C)CC[C@]12C | 26.1% | – |
| CC1=C(O)C(=O)C=C2C1=CC=C1[C@@]2(C)CC[C@@]2(C)[C@@H]3C[C@](C)(C(=O)OCCOC(=O)/C=C/c4ccc(C)cc4)CC[C@]3(C)CC[C@]12C | 28.6% | – |
| CC1=C(O)C(=O)C=C2C1=CC=C1[C@@]2(C)CC[C@@]2(C)[C@@H]3C[C@](C)(C(=O)OCCCCOC(=O)/C(C#N)=C/c4ccc(C(F)(F)F)cc4)CC[C@]3(C)CC[C@]12C | 7.85% | – |
